MLLE-PAM2 inh = inhibitors of microRNA-mediated deadenylation, human PABP1 MLLE binding; P11940; GST-MLLE / FITC-PAM2 fluorescence polarization; inhibition, % at 20 µM; 360,000 tested, 0.36% active; AID 588489; in the data active means inhibition above about 35%, passing the limit was not always enough
core dimer inh = blocks dimerization of HCV core protein; TR-FRET GST/Flag-core106 dimerization, 1536-well; 300,000 tested, 0.33% active; inhibition, % at 5 µM;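 active means inhibition above the mean of all tested compounds plus 3 SD, set per screening campaign, cut at about 45% in these data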
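System: GST/Flag-tagged HCV core106 proteins. Incubation: compound-protein-antibody incubation 4 h at 22.5 °C. Technique: HTRF with 340 nm excitation, 617/671 nm emission. Medium: KF-containing HEPES buffer, pH 7.45, DTT, CHAPS, BSA. Read-out: inhibition (%) from 671 over 617 nm ratio. Also added: Eu(K)-anti-GST 90 ng/mL plus XL665-anti-Flag 1 µg/mL.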
PABP FP inh = PABP-poly(A) binding inhibition; P11940; PABP-poly(A) RNA binding, fluorescence polarization; inhibition, % at 35 µM; 290,000 tested, 1% active; AID 2014;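 further: calls also rest on retests at 20 µM and on dose response follow-up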
HCV NS3 hel inh = blocks Hepatitis C virus NS3 helicase unwinding. NS3 helicase DNA unwinding, Cy5 molecular beacon fluorescence. inhibition, % at 10.9 µM. 290,000 tested, 0.56% active. AID 1800;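 active means inhibition above the mean of all tested compounds plus 3 SD, set per campaign, cut at about 35% in these data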
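Measured by: Cy5 fluorescence, 0 and 60 min reads / Assay system: NS3 helicase fragment of HCV / Control set: low DMSO, high thioflavine S at 110 µM / Times: 1 h reaction at 25 °C, ATP-initiated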
eIF4H inh = inhibitors of RNA binding by human eIF4H; eIF4H fluorescence polarization binding assay; inhibition, % at 35 µM; 290,000 tested, 0.94% active; AID 2012;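 further: calls also rest on retests at 20 µM and on dose response follow-up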
DNA FID counter = counter-screen for HCV NS3 helicase inhibitors: DNA intercalator displacement; 290,000 tested, 0.17% active; DNA fluorescent intercalator displacement, fluorescence; inhibition, % at 7.9 µM; AID 1845; in the data active means inhibition above about 37%;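 further: higher means more ethidium bromide displaced from hairpin DNA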
A number is an active result. Shown are actives, neighbours in structure and some others; about 2% of the full set was active somewhere. Unless noted, how the calls were made is not given here.

For COc1ccc2c(c1)OC[C@H]1[C@H]2N2C(=O)c3cc(OC)c(OC)cc3NC(=O)[C@@]2(C)[C@H]1c1ccccc1 the results were MLLE-PAM2 inh inactive and core dimer inh 46.
Screening CCc1nnc(NS(=O)(=O)c2ccc(NC(=O)c3ccc(Cl)cc3)cc2)s1 returned MLLE-PAM2 inh inactive, core dimer inh inactive, PABP FP inh inactive, HCV NS3 hel inh inactive, eIF4H inh inactive and DNA FID counter inactive.
CC(C)(C)c1ccc(C(=O)N2CCC2(C)C(=O)Nc2cccc(C#N)c2)cc1 (stereo unspecified) was read as MLLE-PAM2 inh inactive.
For C[C@H](CO)N1C[C@H](C)[C@H](CN(C)S(=O)(=O)c2ccc(C#N)cc2)OCc2cnnn2CCCC1=O the results were MLLE-PAM2 inh inactive.
`CCOc1cc(N2CCOCC2)c(OCC)cc1NC(=O)CN1CCCC(C)C1` (stereo unspecified) gave MLLE-PAM2 inh inactive, core dimer inh inactive, PABP FP inh 76.8, HCV NS3 hel inh inactive, eIF4H inh inconclusive and DNA FID counter inactive.
`C#CCN(C[C@H]1[C@H](OC(=O)Nc2c(C)noc2C)[C@H](OC(=O)Nc2c(C)noc2C)C[C@@H](C(=O)OC)[C@H]1C(=O)OC)S(=O)(=O)c1ccc(C)cc1` gave MLLE-PAM2 inh inactive.
Screening O=C1NC(=O)[C@@H]2C3c4ccccc4C=CN3[C@H](C(=O)c3cccs3)[C@H]12 (stereo partly specified) returned core dimer inh inactive, PABP FP inh 126, HCV NS3 hel inh inactive, eIF4H inh 126 and DNA FID counter inactive.
`CCN(CC)CCCC(C)NC(=O)c1ccc(C(F)(F)F)cc1` (stereo unspecified) gave MLLE-PAM2 inh inactive, core dimer inh inactive, PABP FP inh 54, HCV NS3 hel inh inactive, eIF4H inh active and DNA FID counter inactive.
For COc1ccc(OC)c2c1C(=O)CC2C (stereo unspecified) the results were MLLE-PAM2 inh inactive.
`Cc1ccc(C(=O)N(CC(=O)NC2CCCC2)c2ccccc2F)s1` gave MLLE-PAM2 inh inactive.
Screening CC(C)(C)OC(=O)C[C@@H]1C/C=C\C[C@H](CC(=O)N(CCO)Cc2ccccc2)C(=O)N[C@@H](Cc2c[nH]c3ccccc23)COC1=O returned MLLE-PAM2 inh inactive.
CC(OC(=O)CCNS(=O)(=O)c1ccc(Cl)cc1)C(=O)N(C)Cc1ccccc1 (stereo unspecified) was read as MLLE-PAM2 inh inactive.
For CCC(=O)N1CCc2cc(S(=O)(=O)CCC(=O)N(C)c3ccc(OC)cc3OC)ccc21 the results were MLLE-PAM2 inh inactive, core dimer inh inactive, PABP FP inh inactive, HCV NS3 hel inh inactive, eIF4H inh inactive and DNA FID counter inactive.
For COc1ccccc1NC(=O)N1CCc2[nH]c3ccc(F)cc3c2C1 the results were MLLE-PAM2 inh inactive, core dimer inh inactive, PABP FP inh 86, HCV NS3 hel inh inactive, eIF4H inh 102 and DNA FID counter inactive.
CCCc1cc(=O)[nH]c(SCc2ccc(F)cc2)n1 was read as MLLE-PAM2 inh inactive, core dimer inh inactive, PABP FP inh inactive, HCV NS3 hel inh inactive, eIF4H inh inactive and DNA FID counter inactive.
`COc1ccc(NCC(=O)N/N=C/C=C/c2ccccc2[N+](=O)[O-])cc1` gave MLLE-PAM2 inh inactive, core dimer inh inactive, PABP FP inh 66, HCV NS3 hel inh inactive, eIF4H inh inactive and DNA FID counter inactive.
OCc1ccc(-c2cncc3nccn23)cc1 was read as MLLE-PAM2 inh inactive.
Screening CCC(CC)C(=O)Nc1cc([N+](=O)[O-])ccc1F returned MLLE-PAM2 inh inactive, core dimer inh inactive, PABP FP inh inactive, HCV NS3 hel inh inactive, eIF4H inh inactive and DNA FID counter inactive.
Screening N#CC1=C(N)C(C#N)(C#N)C(c2cccnc2)C2CC(c3ccccc3)CC=C12 (stereo unspecified) returned MLLE-PAM2 inh inactive, core dimer inh inactive, PABP FP inh 77, HCV NS3 hel inh inactive, eIF4H inh inconclusive and DNA FID counter inactive.
NCCCCc1cn(CC(=O)N2CCNCC2)nn1 was read as MLLE-PAM2 inh inactive, core dimer inh inactive, PABP FP inh 57, HCV NS3 hel inh inactive, eIF4H inh inactive and DNA FID counter inactive.
O=C(O)CCC1c2cc3c4cc2OC2Oc5cc6c(cc51)C(CCC(=O)O)c1cc5c7cc1OC(O6)c1cc6cc(c1)Oc1cc(cc(C(=O)O)c1)Oc1cc8cc(c1)C(Oc1cc(c(cc1C5CCC(=O)O)C3CCC(=O)O)OC(O4)c1cc(cc(c1)Oc1cc(cc(C(=O)O)c1)O8)Oc1cc(cc(C(=O)O)c1)Oc1cc(cc2c1)Oc1cc(cc(C(=O)O)c1)O6)O7 (stereo unspecified) was read as core dimer inh 61.
`COc1cc(CNCCc2ccccc2)cc(Br)c1OCC(=O)Nc1ccccc1C` gave MLLE-PAM2 inh inactive, core dimer inh inactive, PABP FP inh inactive, HCV NS3 hel inh inactive, eIF4H inh inactive and DNA FID counter 44.
Screening CN(C)[C@@H]1C(=O)C(C(=O)NCN2CCCC2)=C(O)[C@@]2(O)C(=O)C3=C(O)c4c(O)cccc4[C@@](C)(O)C3CC12 (stereo partly specified) returned PABP FP inh inactive, HCV NS3 hel inh 47, eIF4H inh inactive and DNA FID counter inactive.
For O=C1CCCC(O)=C1N=Nc1ccc(Cl)c(Cl)c1 the results were MLLE-PAM2 inh inactive, core dimer inh inactive, PABP FP inh inactive, HCV NS3 hel inh inactive, eIF4H inh inactive and DNA FID counter inactive.
COc1cc(OC)c(NC(=O)CN(C)S(=O)(=O)c2ccc(-c3ccc(=O)[nH]n3)s2)cc1Cl was read as MLLE-PAM2 inh inactive, core dimer inh 53, PABP FP inh inactive, HCV NS3 hel inh inactive, eIF4H inh inactive and DNA FID counter inactive.
Screening O=C1CC(c2ccco2)CC(O)=C1C=NCCN1CCNCC1 (stereo unspecified) returned MLLE-PAM2 inh inactive, core dimer inh inactive, PABP FP inh 62, HCV NS3 hel inh inactive, eIF4H inh 95 and DNA FID counter inactive.
`O=S(=O)([N-]c1nc2ccccc2nc1-[n+]1ccc(CCCc2ccccc2)cc1)c1cccs1` gave MLLE-PAM2 inh inactive, core dimer inh inactive, PABP FP inh 56.2, HCV NS3 hel inh inactive, eIF4H inh 116.5 and DNA FID counter inactive.
`CCOC(=O)NC1(NC(C)C)Oc2ccccc2O1` gave MLLE-PAM2 inh inactive, core dimer inh inactive, PABP FP inh inactive, HCV NS3 hel inh inactive, eIF4H inh inactive and DNA FID counter inactive.
CCOc1ccc(C(=O)OCC(=O)N2CC(C)OC(C)C2)cc1OCC (stereo unspecified) was read as MLLE-PAM2 inh inactive, core dimer inh inactive, PABP FP inh inactive, HCV NS3 hel inh inactive, eIF4H inh inactive and DNA FID counter inactive.

Screening results deposited in PubChem BioAssay by several laboratories.
